# Source: PubChem (several laboratories)
# RGS4 inh = RGS4 inhibitors, primary screen, cell-based, HEK293 M3R inducible RGS4, calcium flux; B-score at 10 µM; actives 0.45% (n = 310,000); AID 463165, 2010; Fluo-4 calcium flux; active compounds read high; triggered by carbachol at its EC20;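 active = B-score, a plate-corrected calcium signal, over three deviations above library mean, with baseline fluorescence within five deviations of library mean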;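 also: RGS4 expression induced by doxycycline in cells with stable M3 receptor; B-score is computed from the integrated fluorescence ratio over baseline after carbachol; higher B-score means a larger calcium signal and so more RGS4 inhibition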
# Target sequence (P49798 whole entry, looked up): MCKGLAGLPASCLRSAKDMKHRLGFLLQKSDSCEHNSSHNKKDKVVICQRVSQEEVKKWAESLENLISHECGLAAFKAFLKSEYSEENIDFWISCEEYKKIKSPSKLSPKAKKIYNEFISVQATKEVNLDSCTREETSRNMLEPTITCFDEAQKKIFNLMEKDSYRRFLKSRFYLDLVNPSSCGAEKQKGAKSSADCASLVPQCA
# MrgX1 antag = antagonists of human MrgX1 receptor, primary screen, HEK293 cells, Fluo-4 calcium flux; Mas-related G-protein coupled receptor member X1 (Homo sapiens), Q96LB2; BAM8-22 antagonism; active compounds read low; B-score at 10 µM; actives 1.3% (n = 310,000);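 active = calcium-response B-score plate-corrected more than 3 library SD below zero, starting fluorescence within 5 deviations, no agonist response on first addition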;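 also: peak minus trough fluorescence over baseline after final BAM8-22 challenge near maximal dose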
# Target sequence (Q96LB2 whole entry, looked up): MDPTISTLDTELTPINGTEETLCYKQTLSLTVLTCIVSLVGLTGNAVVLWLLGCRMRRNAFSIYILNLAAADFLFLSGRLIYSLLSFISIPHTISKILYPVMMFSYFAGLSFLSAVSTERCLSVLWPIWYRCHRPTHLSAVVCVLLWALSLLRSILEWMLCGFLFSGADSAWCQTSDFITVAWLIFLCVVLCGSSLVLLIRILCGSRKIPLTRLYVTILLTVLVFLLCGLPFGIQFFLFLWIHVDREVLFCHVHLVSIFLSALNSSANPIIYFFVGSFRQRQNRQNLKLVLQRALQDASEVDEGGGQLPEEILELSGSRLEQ
# MrgX1 allo act = positive allosteric modulators of MrgX1, primary screen, HEK293 cells, Fluo-4 calcium flux | actives 0.63% (n = 310,000) | AID 588675, 2011 | B-score at 10 µM | FDSS; active compounds read high;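 active = plate-corrected calcium response at least 3 library SD above typical, normal starting fluorescence, not activating the receptor alone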;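 also: compound read alongside a low EC10 to EC30 dose of BAM8-22 agonist; peak minus trough fluorescence over baseline measured at the second addition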
# Hep lipid drop = inhibitors of hepatocyte lipid droplet formation, primary screen, imaging, high-throughput imaging, BODIPY stain; AML12 mouse hepatocytes, oleate lipid droplets; inhibition, % at 6.5 µM; actives 0.4% (n = 240,000); AID 1656, 2009;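 active = lipid droplet intensity inhibited by at least 50%, with more than 500 cells counted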
#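 Test system: AML12 hepatocytes (mouse); reagent: oleate loading, 100 µM; dosing: one dose, 6.5 µM compound; incubation: overnight exposure; signal: fluorescence imaging, 20x objective, two fields per well; read-out basis: % inhibition of corrected integrated BODIPY droplet signal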
# MrgX1 agonist = agonists of human MrgX1 receptor, primary screen, HEK293 cells, Fluo-4 calcium flux | Fluo-4 calcium fluorescence, agonist mode; active compounds read high | B-score at 10 µM | actives 0.44% (n = 310,000) | Mas-related G-protein coupled receptor member X1 (Homo sapiens), Q96LB2 | AID 588627, 2011;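 active = calcium response B-score plate-corrected fluorescence ratio at least 3 library SD, with starting fluorescence B-score inside 5 SD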
#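 Material – MrgX1-expressing HEK293 cells · Input – 15,000 cells seeded per well · Dosing – compound as first of three additions · Times – overnight seeding, then 1 h dark dye loading · Measured by – kinetic Fluo-4 NW fluorescence of intracellular calcium · Read-out – B-scored fluorescence response ratio · Benchmarks – positive and negative control wells on each plate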
# RGS4 pot = RGS4 potentiators or activators, primary screen, cell-based, HEK293 M3R inducible RGS4, calcium flux; B-score at 10 µM; carbachol calcium flux Fluo4; active compounds read low; actives 0.92% (n = 310,000);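 active = B-score of the integrated calcium signal more than 4 SD below the library mean, with starting fluorescence not abnormally high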;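 also: negative B-score means reduced calcium response which marks RGS4 activation or potentiation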
#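 Material: Inducible-RGS4 HEK293 cells carrying M3 receptor; also added: carbachol at ECmax as muscarinic agonist stimulus; incubation: compound preincubation 20 min at room temperature before agonist; signal: Fluo4-AM (2 µM) calcium-flux fluorescence, kinetic read; measure: integrated calcium ratio converted to B score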
# * hit, by the source's call; i = inactive; . = no result given. Only some compounds are listed: those with a hit (about 3.8% of all), similar ones and a draw of the others.
SMILES,RGS4 inh,MrgX1 antag,MrgX1 allo act,Hep lipid drop,MrgX1 agonist,RGS4 pot
O=C(CN1CCC(NC(=O)c2ccccc2Cl)CC1)NCc1ccco1,i,i,i,0,i,i
Cc1cccc(C)c1NC(=O)C(=O)NCc1ccccn1,i,i,i,.,i,i
CCNc1cc(N2CCN(S(=O)(=O)c3ccc4c(c3)CCCC4)CC2)ccc1[N+](=O)[O-],i,-7.5*,i,.,i,i
O=C1OC[C@H](Cc2ccc3c(c2)OCO3)/C1=C\c1ccc2c(c1)OCO2,i,-4.6*,i,.,i,i
C(=N/Nc1nc(-c2ccccc2)cc(-c2ccccc2)n1)/c1cccnc1,i,i,i,7,i,-7.1*
Cc1cc(-c2ccccc2)nc(N/N=C/c2ccc(O)cc2O)n1,i,i,i,2,i,-7.2*
N=C1/C(=C\c2ccc(OC(=O)c3ccco3)cc2)C(=O)N=C2SC(N3CCCCC3)=NN12,i,i,i,6,i,i
CN(C)C(=O)c1cn(-c2ccccc2)nc1-c1cc2ccccc2oc1=O,i,i,i,-1,i,i
CCC(=O)N1CCN(c2ccnc3cc(Cl)ccc23)CC1,i,i,i,14,i,i
CN(C)CCCNC(=O)N1c2ccccc2C=Cc2ccccc21,i,i,i,-7,i,-7.2*
O=c1c2ccccc2cnn1Cc1n[nH]c(=S)n1-c1ccccc1Cl,i,i,i,-9,i,i
CCN1C(=O)/C(=C/C=C2/CCCN2C)OC1=S,i,i,i,0,27*,i
O=S(=O)(N/N=C1/CC(c2ccccc2)Oc2ccccc21)c1ccc(Br)cc1 (configuration not stated),i,-6.7*,i,-11,i,i
CCc1ccccc1S(=O)(=O)Cc1ccc(C(=O)N2CCN(c3ccccc3OC)CC2)o1,i,i,i,.,i,-7.7*
CNC(=O)c1cc2cc(OC)ccc2n1CCN(Cc1ccccc1)Cc1ccccc1,i,-7.8*,i,-8,i,i
O=C(O)C[C@H](O)C[C@H](O)/C=C/c1c(C2CC2)nc2ccccc2c1-c1ccc(F)cc1,i,.,.,.,.,-7*
O=C(N/N=C/c1cc([N+](=O)[O-])ccc1O)c1cc(-c2ccccc2)nc2ccccc12,i,-6*,i,-35,i,i
Cc1ccc2c(c1)N(Cc1cccc(C#N)c1)C=NS2(=O)=O,i,i,i,3,i,i
COc1ccccc1OCc1ccc(C(=O)N2CCCCC2)o1,i,i,i,-35,i,i
C/C(=N\O)C(C)(C)Nc1ccc(Br)cc1,i,i,i,8,26*,i
CCN(CC)C(=O)c1ccc2nc(-c3ccccc3)c(-c3ccccc3)nc2c1,i,i,i,7,i,i
CC1CCN(CC(=O)Nc2ccc(N3CCCCCC3)cc2)CC1,i,i,i,0,i,-7*
CC(=C/c1ccco1)/C=N/NC(=O)CSc1nnc(SCc2ccc(C)cc2)s1,i,i,i,-1,i,i
COc1cccc(CN2CC(C(=O)N(C)Cc3ccnc4ccccc34)CCC2=O)c1 (configuration not stated),i,i,i,9,i,i
Cc1ccc(S(=O)(=O)N[C@H](C(=O)Oc2ccc3c(C(F)(F)F)cc(=O)oc3c2)c2ccccc2)cc1,i,i,i,.,29*,i
SMILES,RGS4 inh,MrgX1 antag,MrgX1 allo act,Hep lipid drop,MrgX1 agonist,RGS4 pot
COc1ccc(-c2csc(NC(=O)c3nc(-c4ccccc4)oc3C)n2)cc1,i,i,i,.,i,i
COc1ccccc1NS(=O)(=O)c1ccc(C)c(C(N)=O)c1,i,i,i,17,i,i
Cc1cccc(N(C)S(=O)(=O)c2c[nH]c3ccc([N+](=O)[O-])cc23)c1,i,i,i,-8,i,i
CCOP(=O)(c1ccccc1)c1nc(-c2ccc(F)cc2)oc1N1CCCCC1 (configuration not stated),i,i,i,.,38*,i
N#CC(C#N)=C1NC(N)=C(C#N)C(c2ccccc2)=C1C#N,i,i,i,.,i,i
COc1ccc(OC)c(CNn2c(-c3ccccc3F)nc3ccccc3c2=O)c1,i,-4.8*,i,-2,i,i
Cc1ccc(/C=C2/SC(=S)N(c3ccc(S(=O)(=O)Nc4nccs4)cc3)C2=O)cc1,i,i,i,-2,i,i
N#C/C(=C\c1ccc2c(c1)OCO2)C(N)=S,i,i,7.5*,2,i,i
Oc1ccc(-c2nc3ccc4ccccc4c3c3c2CCC3)cc1O,i,i,i,1,i,i
CNc1ccc(Br)cc(C(=O)/C=C/c2cccc(OC)c2OC)c1=O,i,-4.8*,i,6,i,i
Cc1ccc2[nH]c(=O)c(C(c3nnnn3Cc3ccccc3)N3CCc4ccccc43)cc2c1 (configuration not stated),i,i,i,.,i,i
C/C(CC(=O)Nc1ccc(F)cc1)=N\NC(=O)COc1ccccc1,i,i,i,0,i,i
CCOC(=O)N1CCc2c(sc3c2c(=O)n(Cc2ccccc2)c(=O)n3CC(=O)NCC2CCCO2)C1 (configuration not stated),i,i,i,-20,i,i
O=C(c1ccc(COc2ccc(Cl)cc2Cl)o1)N1CCCC1,i,i,i,-7,i,-7.6*
COc1ccc(NC(=O)c2ccc(-c3ccc([N+](=O)[O-])cc3)o2)cc1OC,i,-5.3*,i,0,i,i
Cn1nc(C(=O)Nc2ccccc2N2CCCC2)c2ccccc2c1=O,i,i,12*,-1,i,i
CCCCCCc1cc2cc(C(=O)NCc3ccccc3)c(=N)oc2cc1O,i,i,7*,6,i,i
